Laboratory results as given in ChEMBL document CHEMBL1121471, “Synthesis and structure-activity relationships among alpha-adrenergic receptor agonists of the phenylethanolamine type” (J Med Chem, 1980).

Key:
[1] = target: T1, Adrenergic receptor alpha (Rattus norvegicus) (UniProt P15823+P23944+P43140+P22086+P19328+P22909); assay: Ratio of maximum contraction of rat aorta elicited versus that elicited by noradrenaline (defined as intrinsic activity); format: functional, tissue-based
Procedure, shortened: (§1)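 Helical strips of rat aorta (1.5–2 cm × 3–4 mm) were held in Krebs-Henseleit at 37 °C, gassed with 95% O2/5% CO2, at 2 g resting tension, and equilibrated about 2 h. Cumulative contraction curves were recorded isometrically, first for norepinephrine, then after washout and 1 h rest for the test agonist. pD2 (−log ED50) was derived by the Ariens–Van Rossum method. Intrinsic activity is the compound's maximum response divided by the norepinephrine maximum.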

[2] = target: T1, Adrenergic receptor alpha (Rattus norvegicus); assay: Binding affinity to alpha adrenergic receptors in rat aorta; format: tissue-based; procedure, shortened: as §1
[3] = Intrinsic activity of the compound, which is expressed as the ratio of the maximum response to the maximum response to norepinephrine; format: functional; procedure, shortened: as §1

| Structure (SMILES) | Ratio [1] | pD2 [2] | Intrinsic [3] |
| --- | --- | --- | --- |
| COc1cc(C(O)CN)ccc1O (stereo not drawn) | 1.1 | 6.23 | – |
| NC[C@H](O)c1ccc(O)c(O)c1 | 1 | 8.8 | – |
| COC(=O)c1cc(C(O)CN)ccc1O (stereo not drawn) | 0.9 | 4.85 | – |
| CCc1ccc(C(O)CN)cc1O (stereo not drawn) | 1.1 | 5.2 | – |
| NCC(O)c1ccc(Cl)c(O)c1 (stereo not drawn) | 1.1 | 6.35 | – |
| NCC(O)c1ccc(Br)c(O)c1 (stereo not drawn) | 1 | 5.58 | – |
| Cc1ccc(C(O)CN)cc1O (stereo not drawn) | – | 5.66 | 1.3 |
| NCC(O)c1ccc(I)c(O)c1 (stereo not drawn) | 0.9 | 4.99 | – |
| NCC(O)c1ccc(O)c(I)c1 (stereo not drawn) | 0.9 | 5.5 | – |
| NCC(O)c1ccc(O)c(Br)c1 (stereo not drawn) | 1.1 | 5.57 | – |
| NCC(O)c1ccc(O)c(F)c1 (stereo not drawn) | 1 | 6.78 | – |
| NCC(O)c1ccc(C2CCCCC2)c(O)c1 (stereo not drawn) | 0.7 | 4.86 | – |
| NCC(O)c1ccc(O)c(C(=O)O)c1 (stereo not drawn) | 1 | 4.07 | – |
| NCC(O)c1ccc(O)c(Cl)c1 (stereo not drawn) | 1 | 5.85 | – |
| CS(=O)(=O)Nc1cc(C(O)CN)ccc1O (stereo not drawn) | 1.1 | 7.19 | – |
| CS(=O)(=O)Nc1ccc(C(O)CN)cc1O (stereo not drawn) | 0.8 | 3.2 | – |
| CCc1cc(C(O)CN)ccc1O (stereo not drawn) | 0.9 | 6.09 | – |
| CC(C)c1ccc(C(O)CN)cc1O (stereo not drawn) | 0.7 | 5 | – |
| NCC(O)c1cccc(O)c1 (stereo not drawn) | 1 | 8.21 | – |
| NCC(O)c1ccc(O)c(C2CCCCC2)c1 (stereo not drawn) | 1.1 | 6.73 | – |
| CC(C)c1cc(C(O)CN)ccc1O (stereo not drawn) | 1.2 | 6.53 | – |
| COc1ccc(C(O)CN)cc1O (stereo not drawn) | 1 | 4.97 | – |
| NCC(O)c1ccc(O)cc1 (stereo not drawn) | 1.1 | 6.08 | – |
| Cc1cc(C(O)CN)ccc1O (stereo not drawn) | 1 | 5.96 | – |
